Measured values of several laboratories.
Protocols differ between the studies behind these lines.

`CC[C@@H]1CN(C(=O)NCC(F)(F)F)C[C@@H]1c1cnc2cnc3[nH]ccc3n12` has a Vd/F of 29.1 L/kg (beagle dog, plasma; oral, 1 mg/kg, single dose).
For `CN1CCC(c2ccccc2CC(C)(C)Nc2nc(N3CCOCC3)nc(-n3c(C(F)F)nc4ccccc43)n2)CC1`, the Vd was 9.7 L/kg (dog, plasma; intravenous, 2 mg/kg, single dose).
For `Oc1c(-n2ccnn2)cnn1-c1cc(N2CCOCC2)ncn1`, the Vd was 0.78 L/kg (female dog, plasma; intravenous, 3 mg/kg).
The Vd/F of `CCn1c(=O)c(-c2cc(NC(=O)Nc3ccccc3)c(F)cc2Br)cc2cnc(NC)cc21` is reported as 12.7 L/kg (beagle dog, plasma; oral, 5 mg/kg, single dose).
For `C=CC(=O)Nc1cc(Nc2nccc(Nc3cc(Cl)c(F)cc3C(C)(C)O)n2)c(OC)cc1N1CC[C@@H](N(C)C)C1`, the Vd was 29.5 L/kg (beagle dog, plasma; intravenous, 1 mg/kg).
`COc1ccnc(CNC(=O)c2cn(Cc3ccc(Cn4ccccc4=O)cc3)nc2C(F)(F)F)c1F` has a Vd of less than 1 L (male beagle dog, plasma; intravenous, 1 mg/kg).
With `O=C(NCCN1CCCC1)c1cc(-c2ccc(CN3CCOCC3)cc2)nc2ccc(F)cc12` the Vd was 30 L/kg (male beagle dog, blood; intravenous, 1 mg/kg).
`COCc1nn(Cc2ccc(Cn3ccccc3=O)cc2)cc1C(=O)NCc1nccc(OC)c1F` has a Vd of less than 1 L (male beagle dog, plasma; intravenous, 1 mg/kg).
The Vd of `Cc1nnc2sc(C(=O)NCc3ccc(-c4cccnc4F)cc3)c(N)c2c1C` is reported as 0.7 L/kg (dog, plasma; intravenous).
